≈ marks a conversion by molar mass, not a printed value. Calls of active or inactive are those of the source. No cut-off for these calls is given here.
Legend:
[1] = tested on: Candida albicans; assay: Growth inhibition of Candida albicans ATCC 10231 at 3.9 ug/ml incubated for 48 hrs under dark condition by broth microdilution assay relative to amphotericin B; assay type: functional; conditions: ATCC 10231, 48 h, read-out: GI
Procedure, shortened: (§1)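 Yeast broth microdilution (CLSI M27-A3), RPMI-1640, inoculum 1-5 x 10^3 CFU/mL, DMSO ≤1%, 48 h at 30 °C in a moist, dark chamber. […]. Triplicate; amphotericin B as positive control.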

[2] = tested on: Candida albicans; assay: Growth inhibition of Candida albicans ATCC 10231 at 7.81 ug/ml incubated for 48 hrs under dark condition by broth microdilution assay relative to amphotericin B; assay type: functional; conditions: ATCC 10231, 48 h, read-out: GI; procedure, shortened: as §1
[3] = tested on: Candida albicans; assay: Growth inhibition of Candida albicans ATCC 10231 at 15.62 ug/ml incubated for 48 hrs under dark condition by broth microdilution assay relative to amphotericin B; assay type: functional; conditions: ATCC 10231, 48 h, read-out: GI; procedure, shortened: as §1
[4] = tested on: Candida albicans; assay: Growth inhibition of Candida albicans ATCC 10231 at 31.25 ug/ml incubated for 48 hrs under dark condition by broth microdilution assay relative to amphotericin B; assay type: functional; conditions: ATCC 10231, 48 h, read-out: GI; procedure, shortened: as §1
[5] = tested on: Candida albicans; assay: Growth inhibition of Candida albicans ATCC 10231 at 62.5 ug/ml incubated for 48 hrs under dark condition by broth microdilution assay relative to amphotericin B; assay type: functional; conditions: ATCC 10231, 48 h, read-out: GI; procedure, shortened: as §1
[6] = tested on: Candida albicans; assay: Growth inhibition of Candida albicans ATCC 10231 at 125 ug/ml incubated for 48 hrs under dark condition by broth microdilution assay relative to amphotericin B; assay type: functional; conditions: ATCC 10231, 48 h, read-out: GI; procedure, shortened: as §1
[7] = tested on: Candida albicans; assay: Growth inhibition of Candida albicans ATCC 10231 at 250 ug/ml incubated for 48 hrs under dark condition by broth microdilution assay relative to amphotericin B; assay type: functional; conditions: ATCC 10231, 48 h, read-out: GI; procedure, shortened: as §1
[8] = tested on: Candida albicans; assay: Antifungal activity against Candida albicans ATCC 10231 incubated for 48 hrs under dark condition by broth microdilution assay; assay type: functional; conditions: ATCC 10231, 48 h
Procedure, shortened: (§2)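 Broth microdilution per CLSI M27-A3 in RPMI-1640. Inocula adjusted to 1-5 x 10^3 CFU/mL. Stocks in DMSO (≤1%), final 3.9-250.0 µg/mL. Incubated 48 h at 30 °C in a moist, dark chamber, read at OD 405. % inhibition computed from growth and sterility control wells, run in triplicate. MIC80/MIC50 taken from four-parameter logistic concentration-response curves; amphotericin B as positive control.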

[9] = Antifungal activity against Cryptococcus neoformans ATCC 32264 incubated for 48 hrs under dark condition by broth microdilution assay; assay type: functional; procedure, shortened: as §2
[10] = Antiproliferative activity against human Hep2C cells after 24 hrs by MTT assay; assay type: functional, cell-based
Procedure, shortened: (§3)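 Cells grown in medium with 10% foetal bovine serum and 1% L-glutamine at 37 °C, 5% CO2, seeded at 1 x 10^5 cells/well. Exposed to compound at 1.0-1,000 µg/mL for 24 h. MTT added, absorbance read at 540 nm 3 h later. IC50 obtained by non-linear regression of viability data.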

[11] = Antioxidant activity assessed as DPPH radical scavenging activity at 160 uM incubated for 30 mins under dark condition; assay type: functional
Procedure, shortened: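 Compound at 160 µM incubated with 100 µM DPPH in ethanolic medium, stirred in the dark for 30 min, read at 517 nm. Resveratrol as positive control. Three independent experiments, each in triplicate.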

[12] = Antioxidant activity assessed as DPPH radical scavenging activity incubated for 30 mins under dark condition; assay type: functional
Procedure, shortened: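 DPPH (100 µM) in ethanolic medium, stirred 30 min in the dark, absorbance at 517 nm. Compound varied from 0 to 160 µg/mL to find the concentration scavenging 50% of radicals. Three independent experiments, each in triplicate.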

[13] = Antioxidant activity assessed as fluorescent light-induced superoxide anion scavenging activity at 160 uM incubated for 10 mins by nitroblue tetrazolium dye based assay; assay type: functional
Procedure, shortened: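 Superoxide generated photochemically in 50 mM phosphate buffer pH 7.8 with 13 mM L-methionine, 75 µM nitroblue tetrazolium, 100 µM EDTA and 2 µM riboflavin. Compound at 160 µM. 10 min at 25 °C under fluorescent light; dark controls. Read at 575 nm. Resveratrol as positive control; three independent experiments in triplicate.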

[14] = Antioxidant activity assessed as fluorescent light-induced superoxide anion scavenging activity incubated for 10 mins by nitroblue tetrazolium dye based assay; assay type: functional
Procedure, shortened: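 Riboflavin/light superoxide system: 50 mM phosphate pH 7.8, 13 mM L-methionine, 75 µM NBT, 100 µM EDTA, 2 µM riboflavin, compound 0-200 µg/mL. Fluorescent light for 10 min at 25 °C, dark controls, scavenging measured at 575 nm. Resveratrol as reference.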

[15] = Potency index, ratio of resveratrol SC50 to compound SC50 for fluorescent light-induced superoxide anion scavenging activity
[16] = Ratio of antifungal activity against Candida albicans ATCC 10231 to antifungal activity against Cryptococcus neoformans ATCC 32264; assay type: functional
[17] = Antiproliferative activity against human TOV21G harboring wild type TP53 cells after 24 hrs by MTT assay; assay type: functional, cell-based; procedure, shortened: as §3
[18] = Antiproliferative activity against human CCD-19Lu cells after 24 hrs by MTT assay; assay type: cell-based; procedure, shortened: as §3
[19] = Antiproliferative activity against human NCI-H226 cells harboring TP53 mutant after 24 hrs by MTT assay; assay type: functional, cell-based; conditions: NCI-H226, 24 h; procedure, shortened: as §3
[20] = Selectivity index, ratio of IC50 for human CCD-19Lu cells to IC50 for human TOV21G cells; assay type: functional
Procedure, shortened: (§4)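 Selectivity index equals IC50 in non-tumour CCD 19-Lu lung fibroblasts divided by IC50 in the tumour line. Both IC50s come from the 24 h MTT assay (read at 540 nm) over 1.0-1,000 µg/mL.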

[21] = tested on: NCI-H226; assay: Selectivity index, ratio of IC50 for human CCD-19Lu cells to IC50 for human NCI-H226 cells; assay type: functional; procedure, shortened: as §4
[22] = Selectivity index, ratio of IC50 for human CCD-19Lu cells to IC50 for human Hep2C cells; assay type: functional; procedure, shortened: as §4

Structure (SMILES)	inhibition of growth at 3.9 µg/mL [1] [%]	inhibition of growth at 7.81 µg/mL [2] [%]	inhibition of growth at 15.62 µg/mL [3] [%]	inhibition of growth at 31.25 µg/mL [4] [%]	inhibition of growth at 62.5 µg/mL [5] [%]	inhibition of growth at 125 µg/mL [6] [%]	inhibition of growth at 250 µg/mL [7] [%]	MIC50 [8] [µg/mL]	MIC80 [8] [µg/mL]	MIC50 [9] [µg/mL]	MIC80 [9] [µg/mL]	IC50 [10] [µM]	Activity [11] [%]	SC50 [12] [µM]	Activity [13]	SC50 [14] [µM]	further results
Cc1ccc(-c2cc(-c3ccccc3)c3cc(Br)ccc3n2)cc1	0	0	3.04	2.64	5.87	11.1	31.5	> 250	> 250	15.6 (≈ 41.7 µM)	> 250	175	45 to 55	197	Active	104	Ratio [15]: 2
Brc1ccc2nc(-c3ccccc3)cc(-c3ccccc3)c2c1	1.16	2.57	7.33	10.1	17.2	30.7	55.9	125 (≈ 347 µM)	> 250	31.2 (≈ 86.6 µM)	> 250	128	45 to 55	> 250	< 10%	> 250	Ratio [16]: 4; IC50 [17]: 531 µM; IC50 [18]: 669 µM; IC50 [19]: 43.4 µM; Ratio IC50 [20]: 1; Ratio IC50 [21]: 15; Ratio IC50 [22]: 5

— ChEMBL document CHEMBL3875213, “Quinolines: Microwave-assisted synthesis and their antifungal, anticancer and radical scavenger properties” (Bioorg Med Chem, 2017)
